In brackets after ≈: the same amount, converted by molar mass.
Legend:
Haemophilus [1] = experiment: In vitro inhibitory activity against Haemophilus AmpS (43); assay type: functional
Enterococcus [2] = experiment: In vitro inhibitory activity against enterococci EryRi (19); assay type: functional
[3] = In vitro inhibitory activity against Pneumococci EryRc (34); assay type: functional
Mus musculus [4] = experiment: In Vivo evaluation for its effective dose against Streptococcus pneumoniae (030SJ1 EryRc); assay type: functional
Procedure, shortened: (§1)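 Male Charles River CD1 mice, 20-22 g, 10 per dose group, infected intraperitoneally with 0.5 mL diluted overnight broth culture (physiological buffer or 5% hog mucine) at 10-100 times the minimal lethal dose. Compound suspended in carboxymethylcellulose, 0.5 mL given orally immediately and 4 h postinfection. Survival followed 8-10 days; ED50 (unitary dose protecting 50% from death) by Litchfield-Wilcoxon probit method.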

Enterococcus [5] = experiment: In vitro inhibitory activity against enterococci EryRc (13); assay type: functional
Streptococcus sp. [6] = experiment: In vitro inhibitory activity against Streptococci EryRi (98); assay type: functional
Staphylococcus sp. [7] = experiment: In vitro inhibitory activity against Staphylococci Staphylococci EryRc (23); assay type: functional
Mus musculus [8] = experiment: In Vivo evaluation for its effective dose against Streptococcus pneumoniae (030RO1 EryRi); assay type: functional; procedure, shortened: as §1
[9] = In vitro inhibitory activity against Pneumococci PenR (65); assay type: functional
Haemophilus [10] = experiment: In vitro inhibitory activity against Haemophilus AmpR (37); assay type: functional
Streptococcus sp. [11] = experiment: In vitro inhibitory activity against Streptococci EryR (27); assay type: functional
Staphylococcus sp. [12] = experiment: In vitro inhibitory activity against Staphylococci EryRi (65); assay type: functional
Mus musculus [13] = experiment: In Vivo evaluation for its effective dose against Streptococcus pneumoniae (030Cr29 EryRc); assay type: functional; procedure, shortened: as §1
Mus musculus [14] = experiment: In Vivo evaluation for its effective dose against Streptococcus pneumoniae (030MV2 EryRc); assay type: functional; procedure, shortened: as §1
Mus musculus [15] = experiment: In Vivo evaluation for its effective dose against Staphylococcus aureus (011GO25 EryRi.; assay type: functional; procedure, shortened: as §1
Mus musculus [16] = experiment: In Vivo evaluation for its effective dose against Streptococcus pneumoniae (030SJ6 EryRc); assay type: functional; procedure, shortened: as §1
[17] = tested on: Staphylococcus epidermidis; experiment: In vitro inhibitory activity against Staphylococcus epidermidis (EryRi 012GO11i); assay type: functional
Procedure, shortened: (§2)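 Two-fold agar dilution on Mueller-Hinton agar (pH 7.4). Inoculum from overnight plate cultures suspended in Mueller-Hinton broth, adjusted to 10^9 CFU/mL, diluted 1:200 and spotted by multipoint inoculator at about 10^4 CFU/spot. Plates incubated 37 °C for 20 h. MIC taken as lowest concentration with no visible growth.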

[18] = tested on: Staphylococcus epidermidis; experiment: In vitro inhibitory activity against Staphylococcus epidermidis (EryRc 011CB2)
Staphylococcus aureus [19] = experiment: In vitro inhibitory activity against Staphylococcus aureus (EryRi 011GO25i); assay type: functional; procedure, shortened: as §2
Streptococcus pneumoniae [20] = experiment: In vitro inhibitory activity against Streptococcus pneumoniae (032UC1); assay type: functional; procedure, shortened: as §2
Escherichia coli = experiment: In vitro inhibitory activity against Escherichia coli (250 UC5); assay type: functional; procedure, shortened: as §2
Streptococcus pyogenes = experiment: In vitro inhibitory activity against Streptococcus pyogenes (02A1UC1); assay type: functional; procedure, shortened: as §2
Haemophilus influenzae [21] = experiment: In vitro inhibitory activity against Haemophilus influenzae (351HT3); assay type: functional; procedure, shortened: as §2
Streptococcus pneumoniae [22] = experiment: In vitro inhibitory activity against Streptococcus pneumoniae (EryRc 030SJ1); assay type: functional; procedure, shortened: as §2
Streptococcus pneumoniae [23] = experiment: In vitro inhibitory activity against Streptococcus pneumoniae (EryRi 030SJ5i); assay type: functional; procedure, shortened: as §2
Staphylococcus aureus [24] = experiment: In vitro inhibitory activity against Staphylococcus aureus (011UC4); assay type: functional; procedure, shortened: as §2
Haemophilus influenzae [25] = experiment: In vitro inhibitory activity against Haemophilus influenzae (351CB12); assay type: functional; procedure, shortened: as §2

CO[C@@H]1[C@@H](OC2OC(C)C(OC3CC(C)(O)C(OC(=O)CC(C)C)C(C)O3)C(N(C)C)C2O)[C@@H](CC=O)C[C@@H](C)[C@@H](O)/C=C/C=C/C[C@@H](C)OC(=O)C[C@H]1OC(C)=O (some centres not stated)
MIC50 (Haemophilus [1]): 5 µg/mL (≈ 6.04 µM)
MIC90 (Haemophilus [1]): 20 µg/mL (≈ 24.2 µM)
MIC50 (Enterococcus [2]): 1.2 µg/mL (≈ 1.45 µM)
MIC90 (Enterococcus [2]): 1.2 µg/mL (≈ 1.45 µM)
MIC50 [3]: 20 µg/mL (≈ 24.2 µM)
MIC90 [3]: 40 µg/mL (≈ 48.3 µM)
ED50 (Mus musculus [4]): > 100 mg/kg
MIC50 (Enterococcus [5]): 40 µg/mL (≈ 48.3 µM)
MIC90 (Enterococcus [5]): 40 µg/mL (≈ 48.3 µM)
MIC50 (Streptococcus sp. [6]): 5 µg/mL (≈ 6.04 µM)
MIC90 (Streptococcus sp. [6]): 40 µg/mL (≈ 48.3 µM)
MIC50 (Staphylococcus sp. [7]): 40 µg/mL (≈ 48.3 µM)
MIC90 (Staphylococcus sp. [7]): 40 µg/mL (≈ 48.3 µM)
ED50 (Mus musculus [8]): > 100 mg/kg
MIC50 [9]: 0.3 µg/mL (≈ 0.362 µM)
MIC90 [9]: 40 µg/mL (≈ 48.3 µM)
MIC50 (Haemophilus [10]): 5 µg/mL (≈ 6.04 µM)
MIC90 (Haemophilus [10]): 20 µg/mL (≈ 24.2 µM)
MIC50 (Streptococcus sp. [11]): 5 µg/mL (≈ 6.04 µM)
MIC90 (Streptococcus sp. [11]): 40 µg/mL (≈ 48.3 µM)
MIC50 (Staphylococcus sp. [12]): 1.2 µg/mL (≈ 1.45 µM)
MIC90 (Staphylococcus sp. [12]): 2.5 µg/mL (≈ 3.02 µM)
ED50 (Mus musculus [13]): > 100 mg/kg
ED50 (Mus musculus [14]): > 100 mg/kg
ED50 (Mus musculus [15]): > 100 mg/kg
ED50 (Mus musculus [16]): > 100 mg/kg

CC[C@H]1OC(=O)[C@H](C)C(=O)[C@H](C)[C@@H](O[C@@H]2O[C@H](C)C[C@H](N(C)C)[C@H]2O)[C@](C)(OC)C[C@@H](C)C(=O)[C@H](C)[C@H]2N(CCCCc3ccnc4ccccc34)C(=O)O[C@]12C
MIC [17]: 0.15 µg/mL (≈ 0.188 µM)
MIC [18]: 40 µg/mL (≈ 50.3 µM)
MIC (Staphylococcus aureus [19]): 0.08 µg/mL (≈ 0.101 µM)
MIC (Streptococcus pneumoniae [20]): 0.02 µg/mL (≈ 0.0251 µM)
MIC (Escherichia coli): 40 µg/mL (≈ 50.3 µM)
MIC (Streptococcus pyogenes): 0.02 µg/mL (≈ 0.0251 µM)
MIC (Haemophilus influenzae [21]): 1.2 µg/mL (≈ 1.51 µM)
MIC (Streptococcus pneumoniae [22]): 1.2 µg/mL (≈ 1.51 µM)
MIC (Streptococcus pneumoniae [23]): 0.02 µg/mL (≈ 0.0251 µM)
MIC (Staphylococcus aureus [24]): 0.04 µg/mL (≈ 0.0503 µM)
MIC (Haemophilus influenzae [25]): 1.2 µg/mL (≈ 1.51 µM)
